In ChEMBL document CHEMBL1129639, “Synthesis and cardiotonic activity of novel pyrimidine derivatives: crystallographic and quantum chemical studies” (J Med Chem, 1996):

Experiments:
[1] = molecular target: T1, Adenosine receptor A1 (Cavia porcellus, UniProt P47745); test: Inhibition of [3H]-CHA binding to Adenosine A1 receptor in guinea pig heart
T1 sequence (P47745 whole entry): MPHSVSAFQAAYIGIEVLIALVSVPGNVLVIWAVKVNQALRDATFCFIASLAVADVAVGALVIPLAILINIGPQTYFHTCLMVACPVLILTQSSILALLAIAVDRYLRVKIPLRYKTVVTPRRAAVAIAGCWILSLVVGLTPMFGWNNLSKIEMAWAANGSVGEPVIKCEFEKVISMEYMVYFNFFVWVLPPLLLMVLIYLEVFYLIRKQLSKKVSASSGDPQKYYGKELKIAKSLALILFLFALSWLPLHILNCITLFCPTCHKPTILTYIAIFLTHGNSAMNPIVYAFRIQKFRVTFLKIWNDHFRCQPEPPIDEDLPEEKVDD
Procedure, shortened: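 Guinea pig heart membranes prepared in 50 mM Tris-HCl pH 7.4 and pretreated with adenosine deaminase 2 IU/mL for 30 min at 37 °C. Incubated with 1 nM [3H]CHA, membranes from 15 mg tissue, 120 min at 23 °C. Bound ligand separated by GF/B filtration; nonspecific binding defined with (R)-PIA. Six concentrations tested in triplicate; IC50 by probit analysis.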

[2] = species on record: Cavia porcellus; test: Effect on the contractile force of spontaneously beating atria from Reserpine-treated guinea pigs as percentage variation from the control at concentration of 10E-5 M; assay type: functional
Procedure, shortened: (§1)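 Atria from reserpine-treated guinea pigs (reserpine 2 mg/kg ip, 48 and 24 h before death; only tyramine-unresponsive preparations used). Bath solution at 29 °C, gassed 95% O2/5% CO2, pH 7.5, resting tension […]. After 90 min equilibration, compound added cumulatively, 5 min per concentration. Isometric developed-tension amplitude or beating rate given as % variation from untreated control. Mean ± SEM, 6-10 assays.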

[3] = species on record: Cavia porcellus; test: Effect on the contractile force of spontaneously beating atria from Reserpine-treated guinea pigs as percentage variation from the control at concentration of 10E-6 M; assay type: functional; procedure, shortened: as §1
[4] = species on record: Cavia porcellus; test: Effect on the contractile force of spontaneously beating atria from Reserpine-treated guinea pigs as percentage variation from the control at concentration of 3 x 10E-4 M; assay type: functional; procedure, shortened: as §1
[5] = species on record: Cavia porcellus; test: Effect on the contractile force of spontaneously beating atria from Reserpine-treated guinea pigs as percentage variation from the control at concentration of 3 x 10E-5 M; assay type: functional; procedure, shortened: as §1
[6] = species on record: Cavia porcellus; test: Effect on the contractile force of spontaneously beating atria from Reserpine-treated guinea pigs as percentage variation from the control at concentration of 3 x 10E-6 M; assay type: functional; procedure, shortened: as §1
[7] = species on record: Cavia porcellus; test: Effect on the frequency rate of spontaneously beating atria from Reserpine-treated guinea pigs as percentage variation from the control at concentration of 10E-3 M; assay type: functional; procedure, shortened: as §1
[8] = species on record: Cavia porcellus; test: Effect on the frequency rate of spontaneously beating atria from Reserpine-treated guinea pigs as percentage variation from the control at concentration of 10E-4 M; assay type: functional; procedure, shortened: as §1
[9] = species on record: Cavia porcellus; test: Effect on the frequency rate of spontaneously beating atria from Reserpine-treated guinea pigs as percentage variation from the control at concentration of 10E-5 M; assay type: functional; procedure, shortened: as §1
[10] = species on record: Cavia porcellus; test: Effect on the frequency rate of spontaneously beating atria from Reserpine-treated guinea pigs as percentage variation from the control at concentration of 10E-6 M; assay type: functional; procedure, shortened: as §1
[11] = species on record: Cavia porcellus; test: Inotropic Response in Electrically Driven Left Atrium from Reserpine-Treated Guinea Pigs in the absence of adenosine deaminase (ADA) at 10E-3 M; assay type: functional
Procedure, shortened: (§2)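 Electrically driven left atrium from reserpine-treated guinea pigs (tyramine-unresponsive), 29 °C, pH 7.5, resting tension […], 90 min equilibration. Compound dissolved in DMSO and added cumulatively, 5 min per step. Where used, adenosine deaminase was preincubated 20 min, and basal force was taken after ADA addition. Developed tension given as % change over control. Mean ± SEM of six assays.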

[12] = species on record: Cavia porcellus; test: Inotropic Response in Electrically Driven Left Atrium from Reserpine-Treated Guinea Pigs in the absence of adenosine deaminase (ADA) at 10E-4 M; assay type: functional; procedure, shortened: as §2
[13] = species on record: Cavia porcellus; test: Inotropic Response in Electrically Driven Left Atrium from Reserpine-Treated Guinea Pigs in the absence of adenosine deaminase (ADA) at 10E-5 M; assay type: functional; procedure, shortened: as §2
[14] = species on record: Cavia porcellus; test: Inotropic Response in Electrically Driven Left Atrium from Reserpine-Treated Guinea Pigs in the absence of adenosine deaminase (ADA) at 3 x 10E-5 M; assay type: functional; procedure, shortened: as §2
[15] = species on record: Cavia porcellus; test: Inotropic Response in Electrically Driven Left Atrium from Reserpine-Treated Guinea Pigs in the absence of adenosine deaminase (ADA) at 3 x 10E-6 M; assay type: functional; procedure, shortened: as §2
[16] = species on record: Cavia porcellus; test: Inotropic Response in Electrically Driven Left Atrium from Reserpine-Treated Guinea Pigs in the presence of 2 U/mL of adenosine deaminase (ADA) at 10E-3 M; assay type: functional; procedure, shortened: as §2
[17] = species on record: Cavia porcellus; test: Inotropic effect in electrically driven left atrium from reserpine-treated guinea pigs at concentration of 10E-3 M; assay type: functional, Cardiac atrium; procedure, shortened: as §2
[18] = species on record: Cavia porcellus; test: Inotropic effect in electrically driven left atrium from reserpine-treated guinea pigs at concentration of 10E-4 M; assay type: functional, Cardiac atrium; procedure, shortened: as §2
[19] = species on record: Cavia porcellus; test: Inotropic effect in electrically driven left atrium from reserpine-treated guinea pigs at concentration of 10E-5 M; assay type: functional, Cardiac atrium; procedure, shortened: as §2
[20] = species on record: Cavia porcellus; test: Inotropic effect in electrically driven left atrium from reserpine-treated guinea pigs at concentration of 10E-6 M; assay type: functional, Cardiac atrium; procedure, shortened: as §2
[21] = species on record: Cavia porcellus; test: Inotropic effect in electrically driven left atrium from reserpine-treated guinea pigs at concentration of 3 x 10E-4 M; assay type: functional, Cardiac atrium; procedure, shortened: as §2
[22] = species on record: Cavia porcellus; test: Inotropic effect in electrically driven left atrium from reserpine-treated guinea pigs at concentration of 3 x 10E-5 M; assay type: functional, Cardiac atrium; procedure, shortened: as §2
[23] = species on record: Cavia porcellus; test: Inotropic effect in electrically driven left atrium from reserpine-treated guinea pigs at concentration of 3 x 10E-6 M; assay type: functional, Cardiac atrium; procedure, shortened: as §2
[24] = species on record: Cavia porcellus; test: Compound was evaluated for its effect on the frequency rate of spontaneously beating atria from Reserpine-treated guinea pigs as percentage variation from the control at concentration of 3 x 10E-4 M; assay type: functional; procedure, shortened: as §1
[25] = species on record: Cavia porcellus; test: (§3) Compound was evaluated for its effect on the frequency rate of spontaneously beating atria from Reserpine-treated guinea pigs as percentage variation from the control at concentration of 3 x 10E-5 M; assay type: functional; procedure, shortened: as §1
[26] = species on record: Cavia porcellus; test: Compound was evaluated for its effect on the frequency rate of spontaneously beating atria from Reserpine-treated guinea pigs as percentage variation from the control at concentration of 3 x 10E-6 M; assay type: functional; procedure, shortened: as §1
[27] = species on record: Cavia porcellus; test: Inotropic Response in Electrically Driven Left Atrium from Reserpine-Treated Guinea Pigs in the presence of 2 U/mL of adenosine deaminase (ADA) at 10E-4 M; assay type: functional; procedure, shortened: as §2
[28] = species on record: Cavia porcellus; test: Inotropic Response in Electrically Driven Left Atrium from Reserpine-Treated Guinea Pigs in the presence of 2 U/mL of adenosine deaminase (ADA) at 10E-5 M; assay type: functional; procedure, shortened: as §2
[29] = species on record: Cavia porcellus; test: Inotropic Response in Electrically Driven Left Atrium from Reserpine-Treated Guinea Pigs in the presence of 2 U/mL of adenosine deaminase (ADA) at 3 x 10E-4 M; assay type: functional; procedure, shortened: as §2
[30] = species on record: Cavia porcellus; test: Inotropic Response in Electrically Driven Left Atrium from Reserpine-Treated Guinea Pigs in the presence of 2 U/mL of adenosine deaminase (ADA) at 3 x 10E-5 M; assay type: functional; procedure, shortened: as §2
[31] = species on record: Cavia porcellus; test: Inotropic Response in Electrically Driven Left Atrium from Reserpine-Treated Guinea Pigs in the presence of 2 U/mL of adenosine deaminase (ADA) at 3 x 10E-6 M; assay type: functional; procedure, shortened: as §2
[32] = species on record: Cavia porcellus; test: Effect on the contractile force of spontaneously beating atria from Reserpine-treated guinea pigs as percentage variation from the control at concentration of 10E-3 M; assay type: functional; procedure, shortened: as §1
[33] = species on record: Cavia porcellus; test: Effect on the contractile force of spontaneously beating atria from Reserpine treated guinea pigs as percentage variation from the control at concentration of 10E-4 M; assay type: functional; procedure, shortened: as §1
[34] = species on record: Cavia porcellus; test: Inotropic Response in Electrically Driven Left Atrium from Reserpine-Treated Guinea Pigs in the absence of adenosine deaminase (ADA) at 3 x 10E-4 M; assay type: functional; procedure, shortened: as §2
[35] = species on record: Cavia porcellus; test: as §3; assay type: functional, guinea pig; procedure, shortened: as §1
[36] = species on record: Cavia porcellus; test: Compound was evaluated for its effect on the frequency rate of spontaneously beating atria from Reserpine-treated guinea pigs as percentage variation from the control at different concentration of 10E-3 M; assay type: functional; procedure, shortened: as §1
[37] = species on record: Cavia porcellus; test: Compound was evaluated for its effect on the frequency rate of spontaneously beating atria from Reserpine-treated guinea pigs as percentage variation from the control at different concentration of 10E-4 M; assay type: functional; procedure, shortened: as §1
[38] = species on record: Cavia porcellus; test: Compound was evaluated for its effect on the frequency rate of spontaneously beating atria from Reserpine-treated guinea pigs as percentage variation from the control at different concentration of 10E-5 M; assay type: functional; procedure, shortened: as §1
[39] = species on record: Cavia porcellus; test: Compound was evaluated for its effect on the frequency rate of spontaneously beating atria from Reserpine-treated guinea pigs as percentage variation from the control at different concentration of 3 x 10E-4 M; assay type: functional; procedure, shortened: as §1
[40] = species on record: Cavia porcellus; test: Compound was evaluated for its effect on the frequency rate of spontaneously beating atria from Reserpine-treated guinea pigs as percentage variation from the control at different concentration of 3 x 10E-5 M; assay type: functional; procedure, shortened: as §1

CN(C)c1ncc(C(=O)O)c(Cc2ccccc2)n1
IC50 [1]: 583 µM
Variation [2]: 15.24%
Variation [3]: 3.52%
Variation [4]: 67.75%
Variation [5]: 22.89%
Variation [6]: 9.37%
Variation [7]: -10.25%
Variation [8]: -5.02%
Variation [9]: 0%
Variation [10]: 0%
Increase [11]: 88.35%
Increase [12]: 44.95%
Increase [13]: 27.41%
Increase [14]: 33.61%
Increase [15]: 11.21%
Increase [16]: 57.2%
Variation [17]: 78.6%
Variation [18]: 36.3%
Variation [19]: 16.5%
Variation [20]: 3.23%
Variation [21]: 53%
Variation [22]: 24.7%
Variation [23]: 9.7%
Variation [24]: -5.69%
Variation [25]: -3.85%
Variation [26]: 0%
Increase [27]: 19.1%
Increase [28]: 4.76%
Increase [29]: 33.3%
Increase [30]: 9.52%
Increase [31]: 0%
Variation [32]: 88.05%
Variation [33]: 35.26%
Increase [34]: 66.21%

CCOC(=O)c1cnc(N(C)C)nc1
Variation [2]: 5.55%
Variation [3]: 1.19%
Variation [4]: 11.71%
Variation [5]: 11.04%
Variation [6]: 4.76%
Variation [7]: 18.51%
Variation [8]: 11.11%
Variation [9]: 3.71%
Variation [10]: 0%
Variation [24]: 14.81%
Variation [26]: 0%
Variation [32]: -59.61%
Variation [33]: 9.03%
Variation [35]: 7.43%

CN(C)c1ncc(C(=O)O)c(C(C)(C)C)n1
Variation [2]: 9.67%
Variation [3]: 3.51%
Variation [4]: 14.21%
Variation [5]: 12.51%
Variation [6]: 7.58%
Variation [10]: 0%
Variation [26]: 3.33%
Variation [36]: 11.11%
Variation [37]: 3.71%
Variation [38]: 3.33%
Variation [39]: 7.42%
Variation [40]: 3.33%
Variation [32]: 18.64%
Variation [33]: 13.23%
